Experimental data taken from ChEMBL document CHEMBL1137352, “Design and synthesis of novel isoquinoline-3-nitriles as orally bioavailable Kv1.5 antagonists for the treatment of atrial fibrillation” (J Med Chem, 2006).
Active and inactive are the calls of the source. No cut-off for these calls is given here.

Tests used:
[1] = target: Potassium voltage-gated channel subfamily A member 5 (Homo sapiens, UniProt P22460); assay: Antagonist activity at human Kv1.5 channel expressed in CHO cell membrane by HT clamp assay; assay type: functional, cell-based
Outline: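 IC50 from 10-point concentration-response curves by HT-clamp voltage clamp, 3-4 cells per point. A reference Kv1.5 antagonist was run as positive control.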

[2] = target: Voltage-gated inwardly rectifying potassium channel KCNH2 (Homo sapiens, UniProt Q12809); assay: Binding affinity to hERG potassium channel
Rattus norvegicus [3] = organism: Rattus norvegicus; assay: Increase in atrial refractory period in surgically instrumented rat electrophysiology model; assay type: functional, organism-based; conditions: Cardiac atrium
Rattus norvegicus [4] = organism: Rattus norvegicus; assay: Increase in ventricular refractory period in surgically instrumented rat electrophysiology model; assay type: functional, organism-based; conditions: Cardiac ventricle
Rattus norvegicus [5] = organism: Rattus norvegicus; assay: Effect on AV node refractory period in surgically instrumented rat electrophysiology model at 35 uM; assay type: functional, organism-based
[6] = Bioavailability in rat; assay type: ADME, organism-based; conditions: in vivo
[7] = Clearance in rat; assay type: ADME, organism-based; conditions: in vivo
[8] = Volume of distribution in rat; assay type: ADME, organism-based; conditions: in vivo, read-out: Vdss
Rattus norvegicus [9] = organism: Rattus norvegicus; assay: Increase in atrial refractory period in surgically instrumented rat electrophysiology model; conditions: Cardiac atrium
Canis familiaris [10] = organism: Canis familiaris; assay: Increase in atrial refractory period in dog electrophysiology model; assay type: functional, organism-based; conditions: Canis lupus familiaris; Cardiac atrium
Canis familiaris [11] = organism: Canis familiaris; assay: Effect on ventricular refractory period in dog electrophysiology model; assay type: functional, organism-based; conditions: Canis lupus familiaris; Cardiac ventricle
Rattus norvegicus [12] = organism: Rattus norvegicus; assay: Increase in AV node refractory period in surgically instrumented rat electrophysiology model; assay type: functional, organism-based

Potassium voltage-gated channel subfamily A member 5, sequence (P22460 whole entry): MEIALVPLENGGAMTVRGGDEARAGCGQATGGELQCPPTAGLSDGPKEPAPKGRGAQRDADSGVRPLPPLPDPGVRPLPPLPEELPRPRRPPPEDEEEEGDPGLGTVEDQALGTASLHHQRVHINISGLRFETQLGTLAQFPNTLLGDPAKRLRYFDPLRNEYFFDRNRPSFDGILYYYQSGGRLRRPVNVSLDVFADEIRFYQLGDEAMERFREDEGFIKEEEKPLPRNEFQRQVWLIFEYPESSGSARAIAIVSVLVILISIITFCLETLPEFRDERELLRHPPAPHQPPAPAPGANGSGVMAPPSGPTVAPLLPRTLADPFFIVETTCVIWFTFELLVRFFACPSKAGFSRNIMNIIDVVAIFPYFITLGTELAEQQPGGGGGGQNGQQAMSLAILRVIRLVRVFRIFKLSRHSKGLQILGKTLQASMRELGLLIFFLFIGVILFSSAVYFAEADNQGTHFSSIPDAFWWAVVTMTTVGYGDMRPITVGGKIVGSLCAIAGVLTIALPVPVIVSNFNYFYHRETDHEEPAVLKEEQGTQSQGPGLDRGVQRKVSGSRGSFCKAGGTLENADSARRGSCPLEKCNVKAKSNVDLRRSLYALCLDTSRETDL
Voltage-gated inwardly rectifying potassium channel KCNH2, sequence (Q12809 whole entry): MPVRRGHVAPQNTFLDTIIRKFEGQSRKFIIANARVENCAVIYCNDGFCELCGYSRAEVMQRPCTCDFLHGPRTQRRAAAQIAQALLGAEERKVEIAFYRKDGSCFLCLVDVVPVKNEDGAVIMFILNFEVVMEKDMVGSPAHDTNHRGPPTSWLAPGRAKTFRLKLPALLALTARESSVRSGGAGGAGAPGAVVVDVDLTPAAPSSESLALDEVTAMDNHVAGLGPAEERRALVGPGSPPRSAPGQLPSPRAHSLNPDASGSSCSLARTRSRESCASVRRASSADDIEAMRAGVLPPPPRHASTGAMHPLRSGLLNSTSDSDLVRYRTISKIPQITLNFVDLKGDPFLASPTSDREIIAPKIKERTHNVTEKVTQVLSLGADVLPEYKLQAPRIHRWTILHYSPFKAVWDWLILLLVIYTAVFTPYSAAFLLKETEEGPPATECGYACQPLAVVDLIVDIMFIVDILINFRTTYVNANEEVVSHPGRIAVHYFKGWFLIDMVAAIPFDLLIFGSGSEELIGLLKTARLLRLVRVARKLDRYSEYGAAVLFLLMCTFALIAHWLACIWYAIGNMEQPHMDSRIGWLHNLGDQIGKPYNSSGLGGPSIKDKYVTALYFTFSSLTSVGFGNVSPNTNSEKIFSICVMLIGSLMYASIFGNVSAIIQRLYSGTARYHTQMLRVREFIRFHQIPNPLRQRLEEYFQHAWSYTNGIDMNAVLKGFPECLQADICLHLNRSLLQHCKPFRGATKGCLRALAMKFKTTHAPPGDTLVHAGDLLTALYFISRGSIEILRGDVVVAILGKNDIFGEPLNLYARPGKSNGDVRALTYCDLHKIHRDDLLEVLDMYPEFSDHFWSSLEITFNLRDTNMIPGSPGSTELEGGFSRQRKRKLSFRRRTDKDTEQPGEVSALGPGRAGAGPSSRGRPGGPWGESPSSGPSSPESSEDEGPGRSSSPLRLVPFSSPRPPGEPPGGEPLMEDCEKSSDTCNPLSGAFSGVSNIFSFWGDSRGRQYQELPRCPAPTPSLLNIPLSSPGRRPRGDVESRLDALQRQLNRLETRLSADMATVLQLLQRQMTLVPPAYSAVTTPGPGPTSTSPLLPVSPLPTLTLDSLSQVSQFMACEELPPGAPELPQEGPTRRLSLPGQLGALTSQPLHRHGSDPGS

In the case of `COCCN(C)CCn1c(C#N)c(-c2cccc(F)c2)c2cc(OC)ccc2c1=O`, the IC50 [1] is reported as 790 nM.
`COc1ccc2c(=O)n(CC(CO)NCc3cccnc3)c(C#N)c(-c3ccccc3)c2c1` (centres undefined) showed an IC50 [2] of 10000 nM and an IC50 [1] of 120 nM.
With `COc1ccc2c(=O)n(C[C@H](O)CO)c(C#N)c(-c3ccccc3)c2c1` the Activity (Rattus norvegicus [3]) was “Active”, the Activity (Rattus norvegicus [4]) was “Active” and the Activity (Rattus norvegicus [5]) was “inactive”.
`COc1ccc2c(OC[C@H](O)CO)nc(C#N)c(-c3ccccc3)c2c1` showed a bioavailability [6] of 67%, a clearance [7] of 13 mL/min/kg and a Vd [8] of 1.7 L/kg. For the same compound, the IC50 [2] was 20500 nM, the IC50 [1] was 160 nM and the Activity (Rattus norvegicus [9]) was “Active”.
Work on `COc1ccc2c(=O)n(C)c(CN(C)C)c(-c3ccccc3)c2c1` yielded a bioavailability [6] of 11%, a clearance [7] of 26 mL/min/kg and an IC50 [2] of 5300 nM. The IC50 [1] was 190 nM.
In the case of `COc1ccc2c(C(=O)NCCO)nc(C#N)c(-c3ccccc3)c2c1`, the Activity (Rattus norvegicus [3]) is reported as “Active”, the IC50 [2] is reported as > 30000 nM and the Activity (Canis familiaris [10]) is reported as “Active”. For the same compound, the Activity (Canis familiaris [11]) was “inactive”.
For `COc1ccc2c(-n3cnc(C)c3)nc(C#N)c(-c3cccc(F)c3)c2c1`, the Activity (Rattus norvegicus [3]) was “Active” and the IC50 [1] was 260 nM.
With `COc1ccc2c(=O)n(CC(O)CO)c(C#N)c(-c3cccc(C(F)(F)F)c3)c2c1` (centres undefined) the IC50 [1] was 250 nM.
Work on `COc1ccc2c(=O)n(CCO)c(C#N)c(-c3cccc(F)c3)c2c1` yielded an IC50 [1] of 690 nM.
Compound `COc1ccc2c(=O)n(CC(O)CO)c(C#N)c(-c3cccc(F)c3)c2c1` (centres undefined) has an IC50 [2] of 33500 nM and an IC50 [1] of 870 nM.
For `COc1ccc2c(NC[C@H](O)CO)nc(C#N)c(-c3ccccc3)c2c1`, the IC50 [2] was 15000 nM, the Activity (Rattus norvegicus [12]) was “Active” and the Activity (Rattus norvegicus [9]) was “Active”.
